Experiments:
[1] = tested on: Mycobacterium tuberculosis; assay: Antimicrobial activity against multidrug-resistant Mycobacterium tuberculosis LAM-1 at 1 uM by Bactec 460 TB method relative to control; format: functional; settings: read-out: GI
In short: (§1)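 MDR clinical isolate LAM-1 was precultured in a BACTEC vial to growth index 300, then inoculated into a fresh vial with compound (dilutions made at 40-fold final in 7H9-10% OADC). 14CO2 release from 14C-palmitic acid was read daily.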

[2] = tested on: Mycobacterium tuberculosis; assay: Antimicrobial activity against multidrug-resistant Mycobacterium tuberculosis LAM-1 at 5 uM by Bactec 460 TB method relative to control; format: functional; settings: read-out: GI; in short: as §1

What does the source list for `COc1ccc(-c2cc(O)c3c(c2)C(=O)c2ccccc2C3=O)cc1`?
inhibition of growth at 1 µM [1]: 90%; inhibition of growth at 5 µM [2]: 99%

Which results are given for `COc1ccc(-c2cc3c(c(/C=C/N(C)C)n2)C(=O)c2ccccc2C3=O)cc1`?
inhibition of growth at 1 µM [1]: 90%; inhibition of growth at 5 µM [2]: 99%

For `COc1ccc(-c2cc3c4c(nccc4n2)-c2ccccc2C3=O)cc1`, which inhibition of growth at 1 µM [1] is on record?
Its inhibition of growth at 1 µM is 90%.

What about the inhibition of growth at 5 µM [2] of the same molecule?
The inhibition of growth at 5 µM was 99%.

Source: ChEMBL document CHEMBL2434878, “Synthesis and antimycobacterial activity of analogues of the bioactive natural products sampangine and cleistopholine” (Eur J Med Chem, 2013)
